Records with an inconclusive call do not appear. Calls of active or inactive are those of the source.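 The calls were made as follows: active = every repeat test active, with falling signal and half-maximal dose at most ten times the top dose; inconclusive = repeat tests disagree, or a weak flat or poor fit; inactive = all tests inactive, including signal shifting the wrong way.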
tested on: not listed separately; assay: HMLE_sh_eGFP viability loss – cell-based, luminescence, dry powder, set 3, counter-screen for breast cancer stem cell project, dose response (AID 493196); conditions: HMLE_sh_eGFP viability, CellTiter-Glo luminescence, 72 h; at 19.5 µM (top of the series)
In short: (§1)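 Medium: serum-free CSC screening medium / System: HMLE_sh_eGFP counterscreen cell line / Technique: CellTiter-Glo luminescence / Control set: DMSO neutral, puromycin 160 µM positive / Times: ≥4 h attachment, ~70–74 h exposure, 37 °C, 5% CO2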

SMILES | activity change, negative = cytotoxic
O=C(c1ccccc1)c1coc2ccc(O)c(Br)c12 | 1.2% (inactive)

tested on: HMLE_sh_eGFP viability, CellTiter-Glo luminescence, 72 h; assay: as above; conditions: not given
In short: as §1

SMILES | AC50
O=C1NC(=Nc2ccc(Cl)cc2)SC1Cc1cccc(Cl)c1Cl (stereo not drawn) | 14.5 µM
CC(C)(C)c1ccc2c(c1)OC(C(=O)NN=Cc1ccc[nH]1)CO2 (mixture of isomers) | 19.6 µM
CCN1C(=O)/C(=C\N2CCN(c3cccc(Cl)c3)CC2)SC1=S | 11.8 µM
CCCCCCc1cc2cc(S(=O)(=O)c3ccc(Cl)cc3)c(=O)oc2cc1O | 0.965 µM
Cc1onc(-c2ccccc2)c1C(=O)Nc1sc2c(c1C#N)CCC(C)C2 (stereo not drawn) | 6.9 µM
C/C(=N\NC(=O)c1cc(-c2cccc([N+](=O)[O-])c2)n[nH]1)c1ccccc1O | 3.52 µM
Cc1ccc2nc(NC(=O)c3cccc(-c4cc5ccccc5oc4=O)c3)sc2c1 | 1.85 µM
CN(c1ccccc1)S(=O)(=O)c1ccc(-c2ccccc2)cc1 | 14.4 µM
O=C(Nc1ccccc1N1CCCC1)c1cccc(-c2cc3ccccc3oc2=O)c1 | 7.97 µM
COC(=O)c1c(NC(=O)c2ccccc2)sc2c1CC(C)(C)OC2 | 13.4 µM
Nc1cc(Cl)ccc1Oc1ccc2ccccc2c1 | 9.73 µM
CC(=O)c1cccc(NS(=O)(=O)c2cc(-c3cnc(C4CC4)o3)ccc2C)c1 | 2.67 µM
